Ecoli WT expand = growth inhibitors of wild-type E. coli, primary screen, strain BW25113, expanded library, OD600; OD600 absorbance; growth inhibition, % at 100 µM; 0.15% of 98,000 active; AID 710, 2007;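 active = growth inhibition above about 50% at one test dose, limit read from the data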;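 also: growth measured after 20 h incubation at 37 °C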
BAP1 inh = inhibitors of BAP1 deubiquitinase, primary screen, biochemical, Ub-AMC fluorescence, kinetic | 0.48% of 72,000 active | AID 436, 2006 | calls only at 20 µM | recombinant BAP1, Ub-AMC hydrolysis fluorescence kinetic; hits give low values;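 active = activity remaining at or below 50% of control, provided the compound also passes the data quality filters; inactive = the rest, including low values that fail the filters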
Ecoli tolC = growth inhibitors of E. coli tolC mutant, primary screen, strain BW25113 ΔtolC::kan, 384-well | OD615 | growth inhibition, % at 10 µM (by protocol) | 2.2% of 65,000 active | AID 573, 2007;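 active = growth inhibition at or above a cutoff equal to the mean over every tested compound plus 3 SD, cut at about 60% in these data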;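 also: growth measured after 20 h incubation at 37 °C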
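Test system: E. coli BW25113 ΔtolC::kan bacteria | Medium: Kanamycin-containing LB broth (50 µg/mL) | Dosing: One dose of 10 µM final | Times: 20 h incubation with compound, 37 °C | Detection: Optical density read at 615 nm | Read-out basis: Percent growth inhibition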
AP ELISA ortho = alternative complement pathway inhibitors, primary screen, biochemical, ELISA, human serum, orthogonally pooled compounds; LPS-coated ELISA, C3 deposition; tested in compound mixtures; inhibition, % at 5 µM; 0.08% of 62,000 active;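 active = inhibition above 30% in each of the two pooled mixtures holding the compound, so the lower value exceeds 30%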
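Test system – human serum alternative complement pathway, C3 deposition on LPS-coated wells · Buffer or medium – diluted human serum in Mg2+-EGTA GVB++ · Compound dosing – 5 µM each compound, pools of ten, 50 µM per pool · Schedule – 1 h serum-compound exposure at 37 °C · Measured by – Anti-C3 ELISA, OD 450 nm · Read-out basis – percent inhibition of C3 deposition onto LPS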
MMP-13 inhibitor = human MMP13 inhibitors, primary screen, biochemical, FRET peptide cleavage. Collagenase 3 (Homo sapiens), P45452. inhibition, % at 4 µM. 0.07% of 65,000 active. MMP-13 fTHP FRET cleavage, Mca fluorescence;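 active = inhibition above the mean of compound-free control plate wells plus 3 SD, cut at about 14% in these data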
E coli RNAP = E. coli RNAP inhibitors, biochemical. E. coli RNA polymerase, fluorescence transcription assay. inhibition, %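 (tested at 10 µM)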. 0.2% of 62,000 active. AID 559, 2006; in the data active = inhibition above about 20%
A number is an active result; i = inactive; nt = no result given; + = active, no number. Many of the other results were omitted from the sample, so hits are more common in it than they were.

SMILES	Ecoli WT expand	BAP1 inh	Ecoli tolC	AP ELISA ortho	MMP-13 inhibitor	E coli RNAP
COc1ccc(C2(CC(N)=O)CCOC(C)(C)C2)cc1 (centres undefined)	nt	i	nt	nt	nt	nt
COC(=O)c1c(NC(=O)COc2cc(C)c(Cl)c(C)c2)sc2c1CCC(C)C2 (centres undefined)	nt	i	nt	nt	nt	nt
CNc1nc(Nc2ccc(C(C)=O)cc2)nc(OC(C(F)(F)F)C(F)(F)F)n1	i	nt	67	i	nt	i
O=S1(=O)Nc2c(ccc3cccnc23)-c2ccccc21	80	i	100	i	i	i
CC(N=Cc1ccc(O)cc1)C12CC3CC(CC(C3)C1)C2 (centres undefined)	nt	i	nt	nt	nt	nt
CCOC(=O)c1ccc(Oc2nc(NC)nc(Nc3ccccc3)n2)cc1	i	nt	nt	nt	nt	nt
CCCCCn1c2ccccc2c2nc3ccccc3nc21	nt	i	nt	nt	nt	nt
CC1CC(C)CN(C(=O)CSc2nnc(-c3ccc(Cl)cc3)o2)C1 (centres undefined)	i	i	i	i	i	i
CCn1cc(C(=O)O)c(=O)c2cc(OC)ccc21	i	nt	97	i	i	nt
Cn1c(-c2ccc3c(c2)OCO3)cnc1N	i	i	91	i	i	i
Cc1ccc(Cn2c(CN(C)Cc3ccccc3)nc3c2c(=O)n(C)c(=O)n3C)cc1	i	i	i	i	i	i
CCOC(=O)c1cc2c(ccn2C)n1Cc1ccccc1C	i	i	69	i	i	i
COc1cc(NS(=O)(=O)c2ccc(NC(=O)COc3ccccc3Cl)cc2)nc(OC)n1	i	i	71	i	i	i
O=C(Nc1nc2n(n1)C(c1ccc(Cl)cc1)CC(c1ccc(Cl)cc1)N2)c1ccco1 (centres undefined)	i	i	61	i	i	i
CC(Nc1ccc(Br)cn1)c1cc(Cl)ccc1O (centres undefined)	i	i	100	i	i	i
Cc1ccc2c(c1)c1ncnc(N3CCN(c4ccccc4)CC3)c1n2C	i	i	64	i	i	i
c1ccc(CNc2ncnc3c2cnn3-c2ccccc2)cc1	i	i	i	i	i	i
Cc1ccccc1-n1nc2c(c1NC(=O)c1ccc(Cl)cc1)CSC2	nt	i	nt	nt	nt	nt
CC(C)(C)NC(=O)C(c1ccco1)N(C(=O)Cn1nnc(-c2ccc(F)cc2)n1)c1ccccc1 (centres undefined)	nt	i	nt	i	i	i
COc1ccc(/C=N/N=C/c2ccc(OC)c(O)c2)cc1O	i	nt	nt	nt	nt	nt
CCOC(=O)C1=Nc2ccccc2C1=[N+]=[N-]	100	i	i	nt	i	i
Cc1ccc(C(c2nnnn2CCc2ccccc2)N2CCSCC2)cc1 (centres undefined)	i	i	64	i	i	i
CC1=CC(C)(C)Nc2ccc(OC(=O)C(C)(C)C)cc21	nt	i	nt	nt	nt	nt
Cn1c(/C=C/c2ccc([N+](=O)[O-])o2)nc2ccccc2c1=O	65	nt	nt	nt	nt	nt
COc1ccc2nc(NC(=O)Cc3ccc(Cl)cc3)sc2c1	nt	i	nt	nt	nt	nt
SMILES	Ecoli WT expand	BAP1 inh	Ecoli tolC	AP ELISA ortho	MMP-13 inhibitor	E coli RNAP
CCOC(=O)c1cccc(NC(=O)Nc2cc(OC)ccc2OC)c1	i	i	83	i	i	i
CCn1cc(C(=O)N2CCCC2)c(=O)c2cc(S(=O)(=O)N(C)C)ccc21	i	i	i	i	i	i
O=C(CSc1n[nH]c(-c2ccco2)n1)N1c2ccccc2Sc2ccccc21	i	i	73	i	i	i
O=C(OCCN1C(=O)c2cccc3c(N4CCOCC4)ccc(c23)C1=O)c1ccccc1Br	nt	i	nt	nt	nt	nt
COc1ccc(NS(=O)(=O)c2ccc3oc4ccccc4c3c2)cn1	i	i	100	i	i	i
O=c1[nH]c2ccc(Cl)cc2c(-c2ccccc2)c1N1CCOCC1	i	i	i	i	i	i
CCOC(=O)c1sc(=NC(=O)c2cccc(OC)c2)n(C)c1C	i	i	i	i	i	i
CCCc1[nH]nc2c1C(c1cc(OC)cc(OC)c1)C(C#N)=C(N)O2 (centres undefined)	i	i	i	i	i	i
O=c1[nH]n(-c2cccc3cccnc23)c(=O)c2ccccc12	i	i	i	i	i	i
CCn1c(SCc2nnc(-c3ccccc3)o2)nnc1-c1ccc(S(=O)(=O)N2CCCC2)cc1	i	i	i	i	i	i
O=[N+]([O-])c1cc(S(=O)(=O)Nc2cc3c4c(oc3c3ccccc23)CCCC4)ccc1Cl	nt	i	nt	nt	nt	nt
OCC#CCSc1nnc(-c2ccc(Br)cc2)o1	i	i	i	i	i	40
Cc1ccccc1N(CCN1C(=O)c2cccc3c(N4CCCCC4)ccc(c23)C1=O)C(=O)c1ccc(S(=O)(=O)N(C)C)cc1	nt	i	nt	nt	nt	nt
c1ccc(N2CCN(c3ncnc4c3oc3ccccc34)CC2)cc1	i	i	94	i	i	i
O=C(c1cccc(COc2ccc(Cl)cc2Cl)c1)N1CCN(c2ccccn2)CC1	i	i	86	i	i	i
COc1ccc(-c2cc(C(=O)N3CCc4ccccc4C3)no2)cc1OC	i	i	75	i	i	i
COc1ccc(-c2csc(NC(=O)c3ccc(S(=O)(=O)N4CCc5ccccc54)cc3)n2)cc1	nt	i	nt	nt	nt	nt
COc1ccc2cc(C(c3nnnn3C(C)(C)C)N3CCc4ccccc4C3)c(=O)[nH]c2c1 (centres undefined)	i	nt	i	i	i	i
CCOC(=O)c1c(NC(=O)CCC(=O)O)sc2c1CCC2	nt	i	nt	nt	nt	nt
CN1C(=O)C2(OCC(COc3ccc(Cl)cc3)O2)c2ccccc21 (centres undefined)	i	i	71	i	i	i
O=C(Nc1ccc(OCc2ccccc2)cc1)C1c2ccccc2Oc2ccccc21	nt	i	nt	nt	nt	nt
CCCn1c(SCC(=O)Nc2ccccc2C(=O)OC)nc2c1c(=O)n(C)c(=O)n2C	i	i	i	i	i	i
CCSc1nnc(NC(=O)c2ccccn2)s1	63	i	100	i	i	i
COc1nnc(-c2ccc(N3CCCCC3)c(N)c2)c2ccccc12	nt	i	63	nt	i	nt
CCOc1ccccc1-c1nn2c(Cc3ccccc3)nnc2s1	i	i	99	i	i	i
O=C(Nc1cc(NC(=O)C2CCCCC2)cc(-c2nc3ccccc3o2)c1)C1CCCCC1	nt	i	nt	nt	nt	nt
O=C(NCc1ccccc1F)C1CCN(C(=O)NCc2ccccc2)CC1	i	i	i	33	i	i
CCC(=O)N1CCN(c2cc3c(cc2F)c(=O)c(C(=O)O)cn3CC)CC1	nt	i	100	i	i	i

High-throughput results from PubChem BioAssay.
